High-throughput results from PubChem BioAssay.
In the library only some 3.4% were active in any assay of this set; here they are far more common.
CHRM1 agonist: agonists of human M1 muscarinic receptor | P11229 | CHO-K1 hM1, Fluo-8 calcium fluorescence, agonist mode; 0% DMSO, 100% acetylcholine EC100 | activation, % at 3 µM | 0.33% of 360,000 active | AID 588814;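 active = activation above the run's mean compound activation plus 3 SD, cut at about 16% in these data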;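 note: peak over basal fluorescence ratio within a 140 s kinetic read after compound addition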
Target sequence (P11229 whole entry, looked up): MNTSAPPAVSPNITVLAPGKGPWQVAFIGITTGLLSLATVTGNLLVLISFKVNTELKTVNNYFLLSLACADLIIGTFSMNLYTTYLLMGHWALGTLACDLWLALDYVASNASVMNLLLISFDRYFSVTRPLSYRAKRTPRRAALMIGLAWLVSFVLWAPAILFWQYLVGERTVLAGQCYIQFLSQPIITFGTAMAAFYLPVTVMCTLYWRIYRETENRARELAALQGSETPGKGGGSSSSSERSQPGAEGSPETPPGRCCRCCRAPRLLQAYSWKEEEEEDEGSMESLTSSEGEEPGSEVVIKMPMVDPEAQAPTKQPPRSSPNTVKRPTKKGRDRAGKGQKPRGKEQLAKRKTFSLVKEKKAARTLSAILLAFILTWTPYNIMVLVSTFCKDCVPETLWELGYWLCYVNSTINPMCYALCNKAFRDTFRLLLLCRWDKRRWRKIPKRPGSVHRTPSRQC
TAAR1 antag: antagonists of human TAAR1 | Q96RJ0 | CHO RD-HGA16 TAAR1, Fluo-8 calcium fluorescence, antagonist | inhibition, % at 3 µM | 1.5% of 360,000 active;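 active = inhibition above a per-plate cutoff, the mean inhibition of test compounds on that plate plus 3 SD, cut at about 49% in these data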
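Material: CHO RD-HGA16 cells bearing hTAAR1; compound dosing: one-point dosing, 3 µM nominal final; schedule: dye loading 75 min at 37 °C, then 30 min room temperature; measured by: calcium fluorescence with Fluo-8; control set: vehicle and agonist controls; replication: n of 1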
M1 antag: human CHRM1 antagonism | P11229 | CHO-K1 hM1, Fluo-8 calcium fluorescence, ACh EC80 antagonist | inhibition, % at 3 µM | 1.3% of 360,000 active;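 active = percent inhibition above its own plate's cutoff, namely the mean of that plate's compound wells plus 3 SD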;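 note: peak over basal fluorescence ratio during 140 s after agonist addition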
TAAR1 ag: human TAAR1 agonism; CHO RD-HGA16 TAAR1, Fluo-8 calcium fluorescence; vehicle wells 0%, saturating PEA agonist 100%; activation, % at 3 µM; 0.99% of 360,000 active; Q96RJ0;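 active = activation above the mean activation of all test compounds in the run plus 3 SD, cut at about 38% in these data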
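test system = CHO RD-HGA16 cells carrying human TAAR1 plus Gα16 | schedule = 17-24 h seeding, 75 min 37 °C dye, 30 min RT | compound dosing = 3 µM single concentration | control set = DMSO and PEA EC100 | replicates = n 1 | signal = Fluo-8 fluorescence, 5 s baseline then 140 s kinetic read | measure = percent activation vs PEA EC100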
CHRM1 PAM: human CHRM1 positive allosteric modulation; P11229; CHO-K1 hM1, Fluo-8 calcium fluorescence, ACh EC20; 0% = ACh EC20, 100% = maximal ACh; activation, % at 3 µM; 0.088% of 360,000 active; in the data active = activation above about 19%, passing the limit was not always enough
TAAR1 ag confirm: confirmation of human TAAR1 agonists; CHO RD-HGA16 TAAR1, Fluo-8 calcium fluorescence; scaled: DMSO 0%, maximal phenethylamine 100%; 82% of 2,400 active; shares compounds with TAAR1 ag; activation, % at 3 µM; AID 651783;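 active = activation above a cutoff set at the run's mean compound activation plus 3 SD, cut at about 39% in these data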
Ga16 ag counter: counter-screen for TAAR1 agonists: nonselective agonists in parental cells; activation, % at 3 µM; 50% of 2,400 active; shares compounds with TAAR1 ag; CHO-Ga16 parental, Fluo-8 calcium fluorescence; normalized to maximal ATP response, DMSO zero;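 active = activation above the run cutoff, the mean activation over all tested wells plus 3 SD, cut at about 12% in these data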
TAAR1 desens: TAAR1 response desensitization, agonist counter-screen; inhibition, % at 3 µM; CHO RD-HGA16 hTAAR1, Fluo-8 calcium, beta-PEA response inhibition; shares compounds with TAAR1 ag; 46% of 2,400 active;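 active = inhibition above the run cutoff, the mean inhibition of all test compounds plus 3 SD, cut at about 49% in these data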;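 note: beta-PEA stimulus applied at its EC80; loss of beta-PEA calcium signal after compound pretreatment read as receptor desensitization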
Ga16 antag count: nonselective Ga16 antagonist in TAAR1 agonist counter-screen; shares compounds with TAAR1 ag; CHO-Ga16 ATP-induced calcium, Fluo-8 fluorescence; inhibition, % at 3 µM; 39% of 2,400 active; AID 651952;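 active = inhibition above the plate's mean compound inhibition plus 3 SD, computed per plate, cut at about 22% in these data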
Large screens that a line does not name were inactive (follow-up assays come after a bar, where shown).

CCC(C(=O)NC(C)(C)C)n1c(-c2cccc(NC(C)=O)c2)nc2ccccc21 (stereo unspecified)	none (no result: CHRM1 agonist, M1 antag, CHRM1 PAM)
NC(c1csc(NC(=O)Nc2cccc(Cl)c2)n1)c1ccccc1Cl (stereo unspecified)	TAAR1 ag 52 | TAAR1 ag confirm 66 | Ga16 ag counter 27 | TAAR1 desens 64 | Ga16 antag count 47
CCOc1ccc(NC(=O)CN2C(=O)NC(C)(c3ccc(OC(F)F)cc3)C2=O)cc1 (stereo unspecified)	CHRM1 agonist 32.1, TAAR1 antag 63.0, TAAR1 ag 98.9 | TAAR1 ag confirm 125.0 | Ga16 ag counter 82.3 | TAAR1 desens 97.1 | Ga16 antag count 58.5
COc1ccc(Nc2c(-c3ccc(F)cc3)nc3nc(C)cc(C)n23)cc1	none (no result: CHRM1 agonist, M1 antag, CHRM1 PAM)
CCOC(=O)[C@]12CCC=C1N(Cc1cccc3ccccc13)C(=O)[C@H](CC(=O)NCCc1ccccc1OC)C2	TAAR1 ag 55 (no result: CHRM1 agonist, M1 antag, CHRM1 PAM) | TAAR1 ag confirm 70 | Ga16 ag counter inactive | TAAR1 desens inactive | Ga16 antag count inactive
CCc1ccccc1NC(=O)Nc1ccc2c(c1)OCO2	TAAR1 ag 64 | TAAR1 ag confirm inactive | Ga16 ag counter inactive | TAAR1 desens inactive | Ga16 antag count inactive
CCOC(=O)c1ccc(NS(=O)(=O)c2ccc(SC)cc2)cc1	TAAR1 ag 46 | TAAR1 ag confirm 40 | Ga16 ag counter 19 | TAAR1 desens inactive | Ga16 antag count 26
COC(=O)C1=CN(c2ccc(C(C)(C)C)cc2)C(N)=C(C#N)C1c1ccccc1F (stereo unspecified)	none (no result: CHRM1 agonist, M1 antag, CHRM1 PAM)
OCCNc1nc(Nc2ccccc2)nc2ccccc12	TAAR1 antag 92, TAAR1 ag 97 | TAAR1 ag confirm 89 | Ga16 ag counter inactive | TAAR1 desens 98 | Ga16 antag count inactive
CC(=O)c1ccc(NC(=O)CC(NCCC2=CCCCC2)C(=O)O)cc1 (stereo unspecified)	TAAR1 ag 45 | TAAR1 ag confirm 74 | Ga16 ag counter inactive | TAAR1 desens inactive | Ga16 antag count inactive
CCc1ccc(OCC(=O)NNC(=O)c2cc3ccccc3o2)cc1	TAAR1 antag 71, TAAR1 ag 75 | TAAR1 ag confirm inactive | Ga16 ag counter inactive | TAAR1 desens inactive | Ga16 antag count inactive
O=S(=O)(Nc1ccc(S(=O)(=O)Nc2ccccc2)cc1)c1ccccc1	none
COC(=O)[C@]12C[C@H](CC(=O)NCC34CC5CC(CC(C5)C3)C4)C(=O)N(CCC3=CCCCC3)C1=C[C@H](C(C)(C)C)O[C@@H]2C	none (no result: CHRM1 agonist, M1 antag, CHRM1 PAM)
CC1(c2ccc(OC(F)F)cc2)NC(=O)N(CC(=O)Nc2cccc(F)c2)C1=O (stereo unspecified)	CHRM1 agonist 44.5, TAAR1 antag 97.6, M1 antag 40.4, TAAR1 ag 137.7 | TAAR1 ag confirm 119.9 | Ga16 ag counter 84.2 | TAAR1 desens 97.1 | Ga16 antag count 71.8
O=C(CSc1ncccn1)NC(=O)NC1CCCC1	none
CCOc1ccc(NS(=O)(=O)c2ccc(C(=O)NCC(c3ccco3)N3CCCC3)cc2)cc1 (stereo unspecified)	TAAR1 ag 65 | TAAR1 ag confirm 83 | Ga16 ag counter 39 | TAAR1 desens inactive | Ga16 antag count 29
CCCS(=O)(=O)NC(=O)C1(C)CCCN(C(=O)c2ccc(OC)cc2)C1 (stereo unspecified)	none
C=CCN1[C@@H](C)[C@H](c2ccccc2)Oc2cccc(NCC(C)C)c2S1(=O)=O	none (no result: CHRM1 agonist, M1 antag, CHRM1 PAM)
Cc1ccccc1C(=O)c1cccn1CC(=O)NCc1ccccc1Cl	TAAR1 ag 50 | TAAR1 ag confirm inactive | Ga16 ag counter inactive | TAAR1 desens inactive | Ga16 antag count inactive
O=C(CCc1c[nH]c2ccccc12)Nc1ccc(Nc2ccncc2)cc1	none (no result: CHRM1 agonist, M1 antag, CHRM1 PAM)
N#Cc1cc(C(=O)c2ccccc2O)cn(-c2nccs2)c1=O	CHRM1 agonist 45, TAAR1 antag 71, TAAR1 ag 126 | TAAR1 ag confirm 90 | Ga16 ag counter 84 | TAAR1 desens 65 | Ga16 antag count 59
NC(Cc1ccccc1)c1csc(Nc2ccc(C(=O)NCCO)cc2)n1 (stereo unspecified)	TAAR1 ag 45 | TAAR1 ag confirm 76 | Ga16 ag counter inactive | TAAR1 desens 58 | Ga16 antag count inactive
CSCCC(C(=O)Nc1c(C)cccc1C)n1c(-c2cnc(C)cn2)nc2ccccc21 (stereo unspecified)	none (no result: CHRM1 agonist, M1 antag, CHRM1 PAM)
COc1ccc(C2=CSC3=NCCN23)cc1OC	none
CC(CCC(=O)O)C1CCC2C3CCC4C[C@H](O)CCC4(C)C3CC(=O)C12C (stereo partly specified)	none
O=[N+]([O-])c1[nH]cnc1/C=C/c1ccccc1	none (no result: TAAR1 antag, TAAR1 ag) | Ga16 ag counter inactive | Ga16 antag count inactive
CC1(c2ccc(OC(F)F)cc2)NC(=O)N(CC(=O)Nc2ccc(F)cc2)C1=O (stereo unspecified)	CHRM1 agonist 28.8, TAAR1 ag 77.5 | TAAR1 ag confirm 106.7 | Ga16 ag counter 46.6 | TAAR1 desens 78.5 | Ga16 antag count 46.0
CCc1cc(=O)oc2cc(C)cc(OCC(=O)NC(Cc3c[nH]c4ccc(O)cc34)C(=O)O)c12 (stereo unspecified)	none
Cc1cc(NS(=O)(=O)c2c(C)[nH]c(=O)[nH]c2=O)ccc1Br	TAAR1 ag 73 | TAAR1 ag confirm inactive | Ga16 ag counter inactive | TAAR1 desens inactive | Ga16 antag count inactive
CCOC(=O)C(Cc1ccnc2ccccc12)=NO	none
O=c1c2ccccc2c(C=Nc2cccc(O)c2)c(O)n1-c1ccc2c(c1)OCO2	TAAR1 ag 62 | TAAR1 ag confirm 82 | Ga16 ag counter 41 | TAAR1 desens 67 | Ga16 antag count 26
CCC1CN(C(=O)N2CCC(C(=O)NCCc3ccccc3)CC2)c2ccccc2O1 (stereo unspecified)	TAAR1 antag 58, TAAR1 ag 53 | TAAR1 ag confirm 84 | Ga16 ag counter 16 | TAAR1 desens 83 | Ga16 antag count 34
